The source made the active and inactive calls.
What was measured:
HT-29 [1] = assay: Inhibition of TNFalpha-induced NF-kappaB activation expressed in human HT-29 cells coexpressing hrGFP at 100 uM after 24 hrs by propidium iodide staining-based flow cytometric analysis relative to control; assay type: cell-based
Method in brief: (§1)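 HT-29 cells stably expressing NF-κB-driven hrGFP given compound (DMSO <0.5%) for 2 h at the maximum non-cytotoxic concentration, then TNF-α at 3 ng/mL final for 18–24 h. Cells trypsinised and stained with propidium iodide; 5000 events gated on FSC/SSC. The %GFP-positive among PI-excluding live cells is normalised to TNF-α/DMSO control, ± SD.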

HT-29 [2] = assay: Inhibition of TNFalpha-induced NF-kappaB activation expressed in human HT-29 cells coexpressing hrGFP at 400 uM after 24 hrs by propidium iodide staining-based flow cytometric analysis relative to control; assay type: cell-based; method in brief: as §1
HT-29 [3] = assay: Inhibition of TNFalpha-induced NF-kappaB activation expressed in human HT-29 cells coexpressing hrGFP at 200 uM after 24 hrs by propidium iodide staining-based flow cytometric analysis relative to control; assay type: cell-based; method in brief: as §1
[4] = Cytotoxicity against human HT-29 cells expressing NF-kappaB-hrGFP assessed as highest non-cytotoxic dose for 100% cell survival after 24 hrs by MTT assay; assay type: cell-based; details: read-out: Activity
Method in brief: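 HT-29 cells stably carrying pNF-κB-hrGFP, seeded at 0.5 × 10^6/mL in DMEM with 10% FBS, grown 24 h at 37 °C, 5% CO2. Compounds added in DMSO (<0.5% v/v final) at 12.5–400 µM for 24 h. Viability by MTT reduction (2 h), formazan dissolved in DMSO/glycine buffer, read at 560 nm.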

HT-29 [5] = assay: Inhibition of NF-kappaB activation expressed in human HT-29 cells assessed as inhibition of TNFalpha-stimulated IL8 release at 100 uM after 24 hrs by flow cytometric analysis relative to control; assay type: cell-based
Method in brief: (§2)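 Reporter HT-29-NF-κB-hrGFP cells pretreated 2 h with compound (DMSO <0.5%) at the highest concentration with 100% survival, then stimulated with TNF-α (3 ng/mL final) for 18–24 h at 37 °C. IL-8 in clarified supernatant measured by flow cytometric bead assay (500 events). Expressed as % of TNF-α/DMSO control ± SD; thalidomide as reference.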

HT-29 [6] = assay: Inhibition of NF-kappaB activation expressed in human HT-29 cells assessed as inhibition of TNFalpha-stimulated IL8 release at 400 uM after 24 hrs by flow cytometric analysis relative to control; assay type: cell-based; method in brief: as §2
HT-29 [7] = assay: Inhibition of NF-kappaB activation expressed in human HT-29 cells assessed as inhibition of TNFalpha-stimulated IL8 release at 200 uM after 24 hrs by flow cytometric analysis relative to control; assay type: cell-based; method in brief: as §2
[8] = Cytotoxicity against mouse […] cells after 48 hrs by MTT assay; assay type: cell-based
Method in brief: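 J774 macrophages in DMEM (4 mM L-glutamine, 10% heat-inactivated FBS) were seeded at 1 × 10^5 cells/well and grown for 48 h at 37 °C, 5% CO2. They were then exposed to compounds at 25–400 µM for 48 h. MTT (0.1 mg/mL final) was added for 3 h, formazan was dissolved in DMSO/glycine buffer pH 10.5, and absorbance was read at 560 nm to give an IC50.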

HT-29 [9] = assay: Pro-inflammatory activity in NFkappaB-GFP transfected human HT-29 cells at 25 to 400 uM after 24 hrs by propidium iodide staining-based flow cytometric analysis; assay type: ADME, cell-based; details: ht-29, 24 h
Method in brief: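 Reporter HT-29-NF-κB-hrGFP cells given compound alone, without TNF-α, for 18–24 h at 37 °C after the same 2 h pre-incubation. GFP-positive live (propidium iodide-excluding) cells counted by flow cytometry; IL-8 in supernatant measured by bead-based flow cytometry.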

Glycine max [10] = assay: Inhibition of soybean lipoxygenase using arachidonic acid as substrate at 4 uM
Method in brief: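 Soybean lipoxygenase-15 screening kit with arachidonic acid as substrate and H2O2 as lipoxygenating agent in 0.1 M Tris-HCl, pH 7.4. Values are % inhibition, means of duplicate determinations, Student t-test.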

HT-29 [11] = assay: Inhibition of TNF-alpha-induced NFkappaB activation expressed in human HT-29 cells coexpressing hrGFP at 50 uM after 24 hrs by propidium iodide staining-based flow cytometric analysis relative to control; assay type: cell-based; method in brief: as §1
HT-29 [12] = assay: Inhibition of NF-kappaB activation expressed in human HT-29 cells assessed as inhibition of TNFalpha-stimulated IL8 release at 50 uM after 24 hrs by flow cytometric analysis relative to control; assay type: cell-based; method in brief: as §2
Mus musculus = assay: Analgesic activity in albino mouse assessed as inhibition of acetic acid-induced abdominal constriction at 100 umol/kg, po administered 1 hr before acetic acid challenge measured after 30 mins relative to control; assay type: functional; details: Abdomen
Method in brief: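 Albino mice of both sexes (18–23 g) were dosed orally as a suspension in 5% arabic gum in saline, with vehicle controls. After 1 h they received 0.6% acetic acid ip (0.1 mL/10 g). Constrictions were counted for 20 min starting 10 min after injection. Data are % inhibition vs vehicle, mean ± SEM, Student t-test.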

Rattus norvegicus [13] = assay: Antiinflammatory activity in albino rat assessed as inhibition of carrageenan-induced paw edema at 100 umol/kg, po administered 1 hr before carrageenan challenge measured after 3 hrs by plethysmometric analysis relative to control; assay type: functional
Method in brief: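 Albino rats of both sexes (150–200 g) were dosed orally as a suspension in 1% Tween 80 in saline, with vehicle controls. After 1 h, 0.1 mL 1% carrageenan or saline was injected subplantar. Paw volume was read by glass plethysmometer at 3 h. Edema = carrageenan-paw minus saline-paw volume; % inhibition vs vehicle; Student t-test.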

Glycine max [14] = assay: Inhibition of soybean lipoxygenase using arachidonic acid as substrate at 50 uM
Method in brief: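 Soybean 15-lipoxygenase kit assay, arachidonic acid substrate, H2O2 as lipoxygenating agent in 0.1 M Tris-HCl pH 7.4. Single-point screen at 50 µM. IC50 found by varying concentration over 10–100 µM. Quercetin at 4 µM as positive control; duplicate means; Student t-test.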

[15] = Induction of NO release in 0.1 M Tris-HCl and 0.1 mM DTPA at pH 7.4 measured for 20 mins in presence of cysteine; assay type: physicochemical; details: buffer, pH 7.4, 20 min
Method in brief: (§3)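 Electrochemical NO detection with an ISO-NOP sensor. Compounds in DMSO added to 0.1 M Tris-HCl, 0.1 mM DTPA at pH 7.4 or 8.3. Cysteine (300 or 100 µM) added and NO recorded for 20 min at 25 or 37 °C; compound:Cys ratio 1:1 at 25 °C, with 3:1 and 37 °C runs also made.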

[16] = Induction of NO release in 0.1 M Tris-HCl and 0.1 mM DTPA at pH 8.3 measured for 20 mins in presence of cysteine; assay type: physicochemical; details: buffer, pH 8.3, 20 min; method in brief: as §3
Rattus norvegicus [17] = assay: Antihyperalgesic activity against carrageenan-induced thermal hyperalgesia in Wistar rat assessed as latency of withdrawal response at 100 umol/kg, po administered 1 hr before carrageenan challenge measured after 30 to 240 mins by hot plate test; assay type: functional, organism-based
Method in brief: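 Wistar rats of both sexes (150–200 g) dosed orally at 100 µmol/kg as suspension in 5% arabic gum in saline, vehicle controls. After 1 h, 1% carrageenan (1 mg/paw) or saline injected subplantar. Left hind paw withdrawal latency on hot plate at 51 ± 0.1 °C read at 0–240 min, 20 s cut-off. Δ latency = time-0 latency minus later latency; mean ± SEM, n = 8–10; Student t-test.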

[18] = Solubility of the compound in soybean lipoxygenase assay buffer at pH 7.4 at >50 uM; assay type: physicochemical

Row | SMILES | NF-kappaB activity (% of TNF-alpha control) (HT-29 [1]) | inhibition (HT-29 [3]) | MNTC at 24 h [4] | inhibition (HT-29 [5]) | IC50 [8] | Activity (HT-29 [9]) | inhibition (Glycine max [14]) | further results
1 | O=C1CCC(N2C(=O)c3ccccc3C2=O)C(=O)N1 (configuration not stated) [THALIDOMIDE] | 126% | 114% | 100 µM | 63% | > 400 µM | Non-toxic |  | NF-kappaB activity (GFP-positive cells), % of TNF-alpha control (HT-29 [2]): 116%; inhibition (HT-29 [6]): 57%; inhibition (HT-29 [7]): 77%
2 | Cc1[nH]cnc1C(=O)N/N=C/c1c(-c2ccccc2)no[n+]1[O-] |  | 103% | 200 µM |  | > 400 µM | Non-toxic |  | 
3 | O=c1c(O)c(-c2ccc(O)c(O)c2)oc2cc(O)cc(O)c12 |  |  |  |  |  |  |  | inhibition (Glycine max [10]): 35%
4 | O=C(N/N=C/c1ccc2no[n+]([O-])c2c1)c1cccnc1 |  |  | 50 µM |  | 31 µM | Non-toxic | 0% | NF-kappaB activation (% of TNF-alpha control) (HT-29 [11]): 66%; inhibition (HT-29 [12]): 29%; inhibition in vivo at 100 µmol/kg (Mus musculus): 35%; inhibition in vivo at 100 µmol/kg (Rattus norvegicus [13]): 0%; Activity [15]: 0 nM/min; Activity [16]: 0.64 nM/min; Activity (Rattus norvegicus [17]): inactive
5 | Cc1[nH]cnc1C(=O)N/N=C/c1no[n+]([O-])c1C | 126% |  | 100 µM | 103% | > 400 µM | Non-toxic | 27% | solubility [18]: Insoluble

Source: ChEMBL document CHEMBL1955718, “Discovery of new orally effective analgesic and anti-inflammatory hybrid furoxanyl N-acylhydrazone derivatives” (Bioorg Med Chem, 2012)
